Data taken from ChEMBL document CHEMBL5325390, “1,2,4-Triazole-3-thione analogues with an arylakyl group at position 4 as metallo-β-lactamase inhibitors” (Bioorg Med Chem, 2022).
Active and inactive are the calls of the source. No cut-off for these calls is given here.

Assays:
[1] = target: Beta-lactamase VIM-1 (Bacteria) (UniProt Q8GDC1); test: Inhibition of VIM-1 (unknown origin) expressed in Escherichia coli BL21(DE3) assessed as substrate hydrolysis at 100 uM by UV-Vis spectrophotometric analysis relative to control
Method in brief: (§1)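 Single-point screen at 100 or 200 µM inhibitor against purified MBL (1–70 nM) with 150 µM imipenem or meropenem reporter substrate, 50 mM HEPES pH 7.5, 30 °C. Initial hydrolysis rate read by absorbance at 300 nm and compared with the uninhibited reaction. Triplicate.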

[2] = test system: metallo-β-lactamase IMP-1 (Pseudomonas aeruginosa); test: Inhibition of IMP1 (unknown origin) expressed in Escherichia coli BL21(DE3) assessed as substrate hydrolysis at 100 uM by UV-Vis spectrophotometric analysis relative to control
[3] = test system: metallo-β-lactamase VIM-2 (Pseudomonas aeruginosa); test: Inhibition of VIM-2 (unknown origin) expressed in Escherichia coli BL21(DE3) assessed as substrate hydrolysis at 100 uM by UV-Vis spectrophotometric analysis relative to control
[4] = test system: metallo-β-lactamase VIM-4 (Pseudomonas aeruginosa); test: Inhibition of VIM-4 (unknown origin) expressed in Escherichia coli BL21(DE3) assessed as substrate hydrolysis at 100 uM by UV-Vis spectrophotometric analysis relative to control
[5] = test system: metallo-β-lactamase L1 (Stenotrophomonas maltophilia); test: Inhibition of L1 (unknown origin) expressed in Escherichia coli BL21(DE3) assessed as substrate hydrolysis at 100 uM by UV-Vis spectrophotometric analysis relative to control
[6] = target: Metallo-beta-lactamase type 2 (Bacteria) (UniProt C7C422); test: Inhibition of NDM1 (unknown origin) expressed in Escherichia coli BL21(DE3) assessed as substrate hydrolysis at 100 uM by UV-Vis spectrophotometric analysis relative to control; method in brief: as §1
[7] = test system: metallo-β-lactamase VIM-4 (Pseudomonas aeruginosa); test: Inhibition of VIM-4 (unknown origin) expressed in Escherichia coli BL21(DE3) assessed as substrate hydrolysis at 200 uM by UV-Vis spectrophotometric analysis relative to control
[8] = target: Beta-lactamase VIM-1 (Bacteria) (UniProt Q8GDC1); test: Inhibition of VIM-1 (unknown origin) expressed in Escherichia coli BL21(DE3) assessed as substrate hydrolysis at 200 uM by UV-Vis spectrophotometric analysis relative to control; method in brief: as §1
[9] = test system: metallo-β-lactamase IMP-1 (Pseudomonas aeruginosa); test: Inhibition of IMP1 (unknown origin) expressed in Escherichia coli BL21(DE3) assessed as substrate hydrolysis at 200 uM by UV-Vis spectrophotometric analysis relative to control
[10] = target: Metallo-beta-lactamase type 2 (Bacteria) (UniProt C7C422); test: Inhibition of NDM1 (unknown origin) expressed in Escherichia coli BL21(DE3) assessed as substrate hydrolysis at 200 uM by UV-Vis spectrophotometric analysis relative to control; method in brief: as §1
[11] = test system: metallo-β-lactamase VIM-2 (Pseudomonas aeruginosa); test: Inhibition of VIM-2 (unknown origin) expressed in Escherichia coli BL21(DE3) assessed as substrate hydrolysis at 200 uM by UV-Vis spectrophotometric analysis relative to control
[12] = test system: Klebsiella pneumoniae; test: Antimicrobial synergistic activity against blaVIM-4-producing multidrug-resistant Klebsiella pneumoniae VA416/02 clinical isolate assessed as meropenem MIC at 32 ug/ml by CLSI based broth microdilution method (reference value: 16 ug/ml); format: functional; conditions: dose 32 µg/ml
[13] = target: Beta-lactamase VIM-1 (Bacteria, UniProt Q8GDC1); test: Binding affinity to VIM-1 (unknown origin) expressed in Escherichia coli BL21(DE3) assessed as inhibition constant by measuring rate of substrate hydrolysis by UV-Vis spectrophotometric analysis
Method in brief: (§2)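 Purified MBL (1–70 nM) with 150 µM imipenem or meropenem as reporter substrate, 50 mM HEPES pH 7.5, 30 °C. Hydrolysis followed by absorbance at 300 nm without and with inhibitor (0.5 µM–1 mM). Ki from the slope of v0/vi vs [I] under a competitive model, or from Dixon plots varying inhibitor and substrate. […] Triplicate, mean ± SD.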

[14] = Binding affinity to VIM-2 (unknown origin) expressed in Escherichia coli BL21(DE3) assessed as inhibition constant by measuring rate of substrate hydrolysis by UV-Vis spectrophotometric analysis; method in brief: as §2
[15] = test system: Klebsiella pneumoniae; test: Antimicrobial synergistic activity against blaVIM-1-producing multidrug-resistant Klebsiella pneumoniae 7023 clinical isolate assessed as meropenem MIC at 32 ug/ml by CLSI based broth microdilution method (reference value: 16 ug/ml); format: functional; conditions: dose 32 µg/ml
[16] = test system: Escherichia coli; test: Synergistic antimicrobial activity against blaNDM-1-producing multidrug-resistant Escherichia coli SI-004M clinical isolate assessed as meropenem MIC at 32 ug/ml by CLSI based microdilution method (reference value: 64 ug/ml); format: functional; conditions: dose 32 µg/ml
[17] = Binding affinity to VIM-4 (unknown origin) expressed in Escherichia coli BL21(DE3) assessed as inhibition constant by measuring rate of substrate hydrolysis by UV-Vis spectrophotometric analysis; method in brief: as §2
[18] = target: T1, Angiotensin-converting enzyme (Oryctolagus cuniculus) (UniProt P12822); test: Inhibition of rabbit lung angiotensin-converting enzyme at 100 uM using Abz-Gly-Phe-(NO2)-Pro as substrate by fluorescence based microplate reader analysis relative to control; format: tissue-based
T1 sequence (whole entry): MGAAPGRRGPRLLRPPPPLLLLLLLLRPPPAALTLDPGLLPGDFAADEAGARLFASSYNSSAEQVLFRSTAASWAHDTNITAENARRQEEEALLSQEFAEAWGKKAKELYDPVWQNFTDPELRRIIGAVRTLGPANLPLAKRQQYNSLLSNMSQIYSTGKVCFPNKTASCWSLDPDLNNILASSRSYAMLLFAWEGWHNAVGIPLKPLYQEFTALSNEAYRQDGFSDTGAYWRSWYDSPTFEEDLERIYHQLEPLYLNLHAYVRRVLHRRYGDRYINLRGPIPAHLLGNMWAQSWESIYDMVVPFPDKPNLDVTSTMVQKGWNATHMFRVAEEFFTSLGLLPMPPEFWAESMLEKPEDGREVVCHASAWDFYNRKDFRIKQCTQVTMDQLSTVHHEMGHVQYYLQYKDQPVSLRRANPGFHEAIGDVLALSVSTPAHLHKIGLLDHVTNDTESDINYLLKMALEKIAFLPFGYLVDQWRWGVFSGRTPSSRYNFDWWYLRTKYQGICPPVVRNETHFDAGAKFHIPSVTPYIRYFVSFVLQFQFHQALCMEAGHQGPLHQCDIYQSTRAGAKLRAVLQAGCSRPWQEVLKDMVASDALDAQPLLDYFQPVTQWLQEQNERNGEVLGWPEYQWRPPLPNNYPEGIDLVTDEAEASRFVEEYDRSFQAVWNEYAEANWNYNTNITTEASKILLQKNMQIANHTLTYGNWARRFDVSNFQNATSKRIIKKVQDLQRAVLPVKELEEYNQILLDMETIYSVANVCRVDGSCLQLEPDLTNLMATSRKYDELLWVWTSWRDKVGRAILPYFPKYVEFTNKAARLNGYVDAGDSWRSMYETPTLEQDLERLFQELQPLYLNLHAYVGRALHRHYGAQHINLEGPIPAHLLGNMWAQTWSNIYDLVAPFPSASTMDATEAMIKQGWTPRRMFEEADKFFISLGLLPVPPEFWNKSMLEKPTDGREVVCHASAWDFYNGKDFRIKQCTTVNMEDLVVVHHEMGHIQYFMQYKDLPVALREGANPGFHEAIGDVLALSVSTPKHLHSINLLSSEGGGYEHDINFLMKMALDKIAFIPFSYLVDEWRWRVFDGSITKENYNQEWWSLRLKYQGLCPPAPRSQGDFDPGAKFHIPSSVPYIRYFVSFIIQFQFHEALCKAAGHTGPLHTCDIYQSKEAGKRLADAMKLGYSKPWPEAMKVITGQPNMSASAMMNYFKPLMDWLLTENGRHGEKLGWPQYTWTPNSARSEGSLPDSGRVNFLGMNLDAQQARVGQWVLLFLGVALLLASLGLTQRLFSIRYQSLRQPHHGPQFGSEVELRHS
Method in brief: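 Rabbit lung ACE, 1.5 mU per well, in 150 mM Tris, 750 mM NaCl, pH 8.3, with Abz-Gly-Phe(NO2)-Pro substrate. Blank-corrected fluorescence of released Abz-Gly-OH (ex 316, em 413 nm) followed up to 90 min. Test compounds at 100 µM; captopril control at 100 nM. Inhibition % = 100 − (vi/v0 × 100).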

[19] = target: Metallo-beta-lactamase type 2 (Bacteria, UniProt C7C422); test: Binding affinity to NDM1 (unknown origin) expressed in Escherichia coli BL21(DE3) assessed as inhibition constant by measuring rate of substrate hydrolysis by UV-Vis spectrophotometric analysis; conditions: read-out: Ki; method in brief: as §2
[20] = Binding affinity to IMP1 (unknown origin) expressed in Escherichia coli BL21(DE3) assessed as inhibition constant by measuring rate of substrate hydrolysis by UV-Vis spectrophotometric analysis; conditions: read-out: Ki; method in brief: as §2

Metallo-beta-lactamase type 2 (Bacteria), sequence (C7C422 whole entry): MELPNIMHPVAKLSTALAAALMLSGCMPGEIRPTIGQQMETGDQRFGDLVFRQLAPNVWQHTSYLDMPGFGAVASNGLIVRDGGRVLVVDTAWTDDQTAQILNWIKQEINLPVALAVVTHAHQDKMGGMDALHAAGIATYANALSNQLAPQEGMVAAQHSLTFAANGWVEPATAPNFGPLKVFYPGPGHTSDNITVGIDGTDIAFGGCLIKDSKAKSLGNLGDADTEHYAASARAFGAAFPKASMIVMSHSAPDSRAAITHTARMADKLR
Metallo-beta-lactamase type 2, sequence (C7C422 whole entry): as above

Row | Compound | inhibition [1] [%] | inhibition [2] [%] | inhibition [3] [%] | inhibition [4] [%] | inhibition [5] [%] | inhibition [6] [%] | inhibition [7] [%] | inhibition [8] [%] | inhibition [9] [%] | inhibition [10] [%] | inhibition [11] [%] | MIC [12] [µg/mL] | Ki [13] [µM] | Ki [14] [µM] | MIC [15] [µg/mL] | MIC [16] [µg/mL] | Ki [17] [µM] | inhibition [18] | Ki [19] [µM] | Ki [20] [µM]
1 | S=c1[nH]nc(Cc2ccccc2)n1CCCc1ccccc1 | 30 | 63 | < 30 | < 30 | 32 | < 30 |  |  |  |  |  |  |  |  |  |  |  |  |  | 
2 | S=c1[nH]nc(-c2cc3ccccc3[nH]2)n1-c1ccc(OCc2ccccc2)cc1 | < 30 | < 30 | < 30 | < 30 |  | < 30 | < 50 | < 50 | < 50 | < 50 | < 50 |  |  |  |  |  |  |  |  | 
3 | S=c1[nH]nc(-c2ccccc2)n1CCCCc1ccccc1 |  | < 30 |  |  | 50 | 55 |  |  |  |  |  | 4 | 1.2 | 0.23 | 2 | 64 | 0.43 |  |  | 
4 | COc1ccc(O)c(-c2n[nH]c(=S)n2CC2OC(=O)c3ccccc32)c1 (centres undefined) |  | 47 |  |  |  | 68 |  |  |  |  |  | 2 | 1.2 | 3.3 | 2 | 64 | 0.9 | inactive |  | 
5 | O=C(O)c1ccc(Cn2c(-c3ccccc3)n[nH]c2=S)cc1 |  | < 30 |  |  | 45 | < 30 |  |  |  |  |  | 2 | 3.6 | 2.7 | 4 | 64 | 1.1 |  |  | 
6 | S=c1[nH]nc(Cc2ccccc2)n1Cc1ccccc1 |  | 57 | < 30 | < 30 | 40 | < 30 |  |  |  |  |  |  | 23 |  |  |  |  |  |  | 
7 | S=c1[nH]nc(-c2ccccc2)n1[C@@H]1C[C@H]1c1ccccc1 |  |  | 30 | < 30 |  |  | < 50 |  |  |  |  |  | 3.1 |  |  |  |  |  | 15.4 | 
8 | O=C1OC(Cn2c(Cc3ccc4ccccc4c3)n[nH]c2=S)c2ccccc21 (centres undefined) | < 30 | 30 | < 30 | < 30 |  | < 30 | < 50 | < 50 |  | < 50 | < 50 |  |  |  |  |  |  |  |  | 
9 | S=c1[nH]nc(-c2ccccc2)n1CCc1c[nH]c2ccccc12 | 50 | < 30 |  |  |  | < 30 | 50 |  | < 50 | < 50 | 50 |  |  |  |  |  |  |  |  | 
10 | O=C1OC(Cn2c(-c3ccccc3-c3ccccc3)n[nH]c2=S)c2ccccc21 (centres undefined) | 30 | 54 | < 30 | 34 |  | < 30 |  |  |  | < 50 | < 50 |  |  |  |  |  |  |  |  | 
11 | COc1ccc(O)c(-c2n[nH]c(=S)n2Cc2ccccc2)c1 |  | < 30 |  |  | 40 | < 30 |  |  |  |  |  | 2 | 0.59 | 4 | 2 | 32 | 1.8 |  |  | 
12 | Cc1ccccc1-c1n[nH]c(=S)n1CCc1ccc(OCc2ccccc2)cc1 | 47 | < 30 | < 30 | < 30 |  | < 30 | < 50 |  | < 50 | < 50 | < 50 |  |  |  |  |  |  |  |  | 
13 | O=C(O)Cc1ccccc1Cn1c(-c2ccccc2)n[nH]c1=S | < 30 | < 30 | 50 | < 30 | < 30 | < 30 |  |  |  |  |  |  |  |  |  |  |  |  |  | 
14 | O=C(O)c1cccc(Cn2c(-c3ccccc3)n[nH]c2=S)c1 |  | < 30 |  |  |  | < 30 |  |  |  |  |  | 2 | 1.4 | 1.8 | 2 | 32 | 0.4 | inactive |  | 
15 | Sc1nnc(-c2ccccc2)n1Cc1ccccc1 |  |  |  |  |  | < 30 |  |  |  |  |  | 4 | 0.72 |  | 4 |  | 1.5 | inactive |  | 8
16 | S=c1[nH]nc(-c2ccccc2)n1CCc1ccc(OCc2ccccc2)cc1 | 34 |  |  | < 30 |  | < 30 | < 50 |  |  | < 50 |  |  |  | 18.9 |  |  |  |  |  | 5.3
